Experiment [1] concerns the target T1, Melanocortin receptor 4 (Homo sapiens, UniProt P32245). Kind of experiment: Agonist activity at of human MC4R expressed in HEK293 cells assessed as cAMP level at 10^-7 to 10^-12 M after 15 mins by chemiluminescent assay relative to 10% forskolin response. The class given is functional, cell-based. A digest of the protocol:
(§1)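 Same cAMP immunoassay in HEK293/hMC4R cells (1mM IBMX, 15 min ligand at 37°C, basal subtracted). For each ligand, the concentration giving cAMP at 5%, 10% or 25% of the 10 μM forskolin maximum was found. Receptor occupancy there was computed as [RL] = Bmax × [L]/([L] + Kd), with Kd from the Eu-NDP-α-MSH competition binding assays.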

The target of experiment [2] is T1, Melanocortin receptor 4. Kind of experiment: Agonist activity at of human MC4R expressed in HEK293 cells assessed as cAMP level at 10^-7 to 10^-12 M after 15 mins by chemiluminescent assay relative to 5% forskolin response. It counts as functional, cell-based. A digest of the protocol:
as §1
A general note: Cyclic AMP is a second messenger, typically raised through Gs and lowered through Gi signalling.

Experiment [3] addresses T1, Melanocortin receptor 4. Kind of experiment: Agonist activity at human MC4R expressed in HEK293 cells assessed as increase in cAMP production at 10^-7 to 10^-12 M after 15 mins by chemiluminescent assay. The class given is functional, cell-based. A digest of the protocol: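 HEK293/hMC4R cells in DMEM with 10% SCS, seeded 3 days ahead. Cells pre-incubated 10 min at 37°C with 1mM IBMX, then 8 ligand concentrations given for 15 min at 37°C. Lysed 25 min at 37°C. cAMP measured by competitive chemiluminescent immunoassay (AP conjugate, anti-cAMP antibody) against a same-run standard curve, basal subtracted. Triplicate wells, 3 experiments.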

The target in experiment [4] is T1, Melanocortin receptor 4. In words: Displacement of Eu-NDP-alpha-MSH from human MC4R expressed in HEK293 cells after 2 hrs by time resolved fluorescence assay. The class given is cell-based.

pIC50: −log10 of the molar value. Active and inactive are the calls of the source. The rule behind the calls is not given here.

T1 sequence (P32245 whole entry): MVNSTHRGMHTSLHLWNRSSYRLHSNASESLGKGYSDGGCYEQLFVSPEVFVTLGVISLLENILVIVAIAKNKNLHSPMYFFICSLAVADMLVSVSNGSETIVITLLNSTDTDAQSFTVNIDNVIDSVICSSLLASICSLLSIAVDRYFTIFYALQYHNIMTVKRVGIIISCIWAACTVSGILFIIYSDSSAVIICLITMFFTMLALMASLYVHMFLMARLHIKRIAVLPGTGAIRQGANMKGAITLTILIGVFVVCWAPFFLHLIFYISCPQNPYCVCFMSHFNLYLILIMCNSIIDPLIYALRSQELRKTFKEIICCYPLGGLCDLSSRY

For `C#CCCCC(=O)N[C@@H](Cc1cnc[nH]1)C(=O)N[C@H](Cc1ccccc1)C(=O)N[C@@H](CCCNC(=N)N)C(=O)N[C@@H](Cc1c[nH]c2ccccc12)C(=O)Nc1cn(CC(=O)NCCCC(CCCNC(=O)Cn2cc(NC(=O)[C@H](Cc3c[nH]c4ccccc34)NC(=O)[C@H](CCCNC(=N)N)NC(=O)[C@@H](Cc3ccccc3)NC(=O)[C@H](Cc3cnc[nH]3)NC(=O)CCC#C)nn2)(NC(=O)CNC(=O)Cn2cc(NC(=O)[C@H](Cc3c[nH]c4ccccc34)NC(=O)[C@H](CCCNC(=N)N)NC(=O)[C@@H](Cc3ccccc3)NC(=O)[C@H](Cc3cnc[nH]3)NC(=O)CCC#C)nn2)C(=O)NCCC(N)=O)nn1` (some centres not stated), the Activity on Melanocortin receptor 4 [1] was determined as 75000 pmol; at Melanocortin receptor 4 [2], 14000 pmol. Besides, the outcome at Melanocortin receptor 4 [3] was Active.
Regarding `C#CCCCC(=O)N[C@@H](Cc1cnc[nH]1)C(=O)N[C@H](Cc1ccccc1)C(=O)N[C@@H](CCCNC(=N)N)C(=O)N[C@@H](Cc1c[nH]c2ccccc12)C(=O)Nc1cn(CC(=O)NCCCC(CCCNC(=O)Cn2cc(NC(=O)[C@H](Cc3c[nH]c4ccccc34)NC(=O)[C@H](CCCNC(=N)N)NC(=O)[C@@H](Cc3ccccc3)NC(=O)[C@H](Cc3cnc[nH]3)NC(=O)CCC#C)nn2)(NC(=O)CNC(C)=O)C(=O)NCCC(N)=O)nn1` (some centres not stated), the Activity at Melanocortin receptor 4 [1] amounted to 45000 pmol; on Melanocortin receptor 4 [2], 12000 pmol. Besides, the pIC50 at Melanocortin receptor 4 [4] is 6.51. Further, the result on Melanocortin receptor 4 [3] was Active.

For orientation: pIC50 means the IC50 on a negative log10 scale, so that one unit is a factor of ten.

(Values after ChEMBL document CHEMBL1833902, “Design, synthesis, and biological studies of efficient multivalent melanotropin ligands: tools toward melanoma diagnosis and treatment” (J Med Chem, 2011).)
